Test results from publication PMC5912934 (ChemMedChem, 2017).

Columns and labels:
[1] = system: various cancer cell lines; test: Cancer cell line screening, all cell lines together; type: cell-based, human; conditions: for IC50: Homo sapiens, read-out: IC50 in cancer cell lines, lowest value
[2] = Aqueous benchtop stability in phosphate buffer; type: physicochemical; conditions: 25 μg/mL, pH 5.0, 7.0 and 7.5, room temperature, up to 24 hours
In short: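 Test compound at 1 mg/mL in anhydrous DMSO (stock) was spiked into phosphate buffer at 25 μg/mL, at pH 5.0, 7.0 and 7.5, and stirred at room temperature. Aliquots were taken at 0, 0.25, 0.5, 1, 4, 8 and 24 h and checked by TLC against a verified standard. Aliquots were then extracted twice with chloroform, and the residue was examined by 1H NMR to confirm the TLC findings.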

HeLa cells = conditions: read-out: IC50 against HeLa cells; cited from earlier work
female nude mice = test: Maximum tolerated dose assay; type: in vivo
Stability in human serum = type: in vitro ADME; conditions: pooled human serum, up to 24 hours
In short: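 The test compound came from a 1 mg/mL anhydrous DMSO stock and was incubated in pooled human serum […]. It followed the same workflow as the buffer test. Timed aliquots were taken up to 24 h and compared by TLC against a verified standard. Aliquots were then extracted with two chloroform portions, the solvent was removed, and the residue was analysed by 1H NMR to verify TLC.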

[3] = system: A549 adenocarcinomic human alveolar basal epithelial cells; test: IC50 proliferation assay; type: cell-based; conditions: A549, 72 h, read-out: A549 cancer cell line activity (IC50)
In short: (§1)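 Cells were grown at 37 °C in 5% CO2 in RPMI 1640 or DMEM with 10% heat-inactivated FBS and 1% glutamine, then seeded in 96-well plates the afternoon before treatment. About 18 h later, the test compound was semi-serially diluted in DMSO, then in growth medium, and added. After 72 h, WST-1 was added and plates were read after a further 4 h at 37 °C. Assays were run in triplicate.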

[4] = system: MOLM-14 acute monocytic leukemia cells; test: IC50 proliferation assay; type: cell-based; conditions: Homo sapiens, MOLM-14, 72 h, read-out: MOLM14 cancer cell line activity (IC50)
In short: as §1

Mouse plasma stability = type: in vitro ADME
In short: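 Mouse plasma was spiked with 500 ng/mL prodrug and assayed for both prodrug and parent at 0, 5, 15, 30, 45, 60 and 90 min. Conversion was expressed as analyte counts to avoid differences between the two standard curves.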

[5] = Mouse model pharmacokinetic study; conditions: in vivo, 10 mg/kg
In short: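 Mouse plasma was analysed by a validated LC/MS/MS assay. Proteins were precipitated with an equal volume of acetonitrile after adding an internal standard (a related analogue, final 1000 ng/mL), then vortexed 10 min and centrifuged at 14,000 rpm. Standard ranges were 1–1,000 ng/mL for parent and 10–10,000 ng/mL for prodrug. Separation used a C18 column with a 0.1% formic acid/acetonitrile gradient at 1 mL/min. Detection was positive electrospray on a triple quadrupole.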

[6] = Aqueous benchtop stability at CCPC; type: physicochemical; conditions: LC/MS; for deviation of recovered from expected concentration in aqueous solution: 5-500 ng/mL in 1:1 acetonitrile/Millipore H2O
In short: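 Prodrug and its parent were spiked at 5, 12.5, 25, 50, 125, 250 and 500 ng/mL into 1:1 acetonitrile/Millipore water. Both analytes were measured by LC/MS. Concentrations were quantified against a previously constructed calibration curve at the same concentrations.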

γ-H2Ax in MOLM-14 cells = test: Gamma-H2Ax DNA damage assay in MOLM-14 cells; type: cell-based, human; conditions: MOLM-14 cells grown in 0.5 and 4 μM for 24 hours
In short: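 MOLM-14 cells were seeded the evening before at 1×10^5 cells/mL in RPMI 1640/10% FBS. Controls were DMSO and 6.0 Gy gamma irradiation (collected after 1 h); treated cells were collected after 24 h. Cells were washed in PBS/2% serum, cytospun at 1.5×10^5 cells/slide, fixed 15 min in 4% PFA, permeabilised (Triton X-100 buffer), and blocked overnight in 10% FBS/PBS/0.1% Triton. Staining used anti-γ-H2Ax plus DyLight anti-mouse secondary with DAPI mount; slides were examined by fluorescence microscopy.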

Row | IC50 [1] [µM] | Compound | aqueous stability in phosphate buffer [2] | IC50 (HeLa cells) [µM] | stability in human serum (Stability in human serum) | deviation of recovered from expected concentration in aqueous solution [6] [%] | further results
1 | – | Clc1nc(Cl)c2c(n1)c(I)cn2COCc1ccccc1 [Compound 8, 5-((Benzyloxy)methyl)-2,4-dichloro-7-iodo-pyrrolo[3,2-d]pyrimidine] | – | – | – | – | decrease of activity compared to the parent ([1]; fold, versus parent 7, Table 1 cell lines): ten-fold
2 | ≥ 0.014 | Clc1nc(Cl)c2[nH]ccc2n1 [Compound 5, 2,4-Dichloro-5H-pyrrolo[3,2-d]pyrimidine] | – | 19 ± 3 | – | – | IC50 [3]: 14.5 ± 3.5 µM; IC50 [4]: 9.5 ± 3.1 µM
3 | ≥ 0.014 | Clc1nc(Cl)c2[nH]cc(I)c2n1 [Compound 7, 2,4-Dichloro-7-iodo-5H-pyrrolo[3,2-d]pyrimidine] | stable | – | stable | ≤ 5.7 | deviation in plasma over the time frame investigated (Mouse plasma stability; mouse plasma, 0-90 minutes): 5.7%; stability in plasma (Mouse plasma stability; mouse plasma, time frame investigated (0-90 minutes)): excellent stability; time to little to no detection of the compound in mouse plasma [5]: ≤ 70 min; DNA damage (γ-H2Ax staining) (γ-H2Ax in MOLM-14 cells): significant DNA damage
4 | – | Cc1ccc(S(=O)(=O)n2cc(I)c3nc(Cl)nc(Cl)c32)cc1 [Compound 9, 2,4-Dichloro-7-iodo-5-tosyl-pyrrolo[3,2-d]pyrimidine] | stable | – | – | 15.8 | time to undetectable in biological media (Mouse plasma stability; biological media (Figure 4, mouse plasma)): ≤ 1 hour; conversion of 9 to 7 in mouse plasma (Mouse plasma stability; mouse plasma spiked with 500 ng/mL, 0-90 minutes): Significant conversion; increase in maximum tolerated dose compared to parent compound 7 (female nude mice; fold, versus 7): four-fold; hydrolysis of 9 to 7 in aqueous solution ([6]; 1:1 acetonitrile/Millipore H2O): no observed hydrolysis

Row | Compound | IC50 [1] [µM] | aqueous stability in phosphate buffer [2] | IC50 (HeLa cells) [µM] | stability in human serum (Stability in human serum) | deviation of recovered from expected concentration in aqueous solution [6] [%] | further results
5 | Clc1nc(Cl)c2[nH]cc(Br)c2n1 [Compound 6, 7-Bromo-2,4-dichloro-5H-pyrrolo[3,2-d]pyrimidine] | ≥ 0.014 | stable | 0.92 ± 0.04 | stable | – | toxicity relative to 7 (female nude mice; female, nude, mouse, in vivo): 2 fold
